From ChEMBL document CHEMBL1157083, “Characterization of tamulamides A and B, polyethers isolated from the marine dinoflagellate Karenia brevis” (J Nat Prod, 2010)

Experiments:
Ovis aries [1] = assay: Bronchoconstriction in sheep asthma model assessed as pulmonary airflow resistance at 10 pg/ml administered through aerosol for 20 breaths by pneumotachography relative to control; format: functional
[2] = Displacement of [3H]PbTx-3 from rat brain synaptosome voltage-sensitive sodium channel site 5 after 1 hr by rapid filtration based scintillation counting; format: tissue-based
How it was run: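 Rat brain synaptosomes (0.1 mg protein/mL final) were incubated on ice for at least 1 h with about 1.5 nM [3H]-PbTx-3 and competitor (0 to 10 μM). Buffer was HEPES/choline chloride medium, pH 7.4, with 1 mg/mL BSA. Bound label was filtered and counted by scintillation. Apparent Ki came from one-site competition fits, with ≥3 experiments each run in duplicate or triplicate.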

Gambusia affinis [3] = assay: Toxicity in mosquito fish assessed as time required for mortality at 200 nM; format: organism-based; details: in vivo, 0.2 µM
How it was run: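 Fish received 0.2 mL of test solution or an EtOH vehicle in tank water, giving 25-200 nM final. Five fish were used per concentration. Fish were watched for 24 h or until death. Time of death in minutes is given as mean ± S.E.M., compared by t-test.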

Ovis aries [4] = assay: Bronchoconstriction in sheep 2297 asthma model assessed as pulmonary airflow resistance at 10 pg/ml administered through aerosol for 20 breaths by pneumotachography relative to control; format: functional
Ovis aries [5] = assay: Bronchoconstriction in sheep 1988 asthma model assessed as pulmonary airflow resistance at 10 pg/ml administered through aerosol for 20 breaths by pneumotachography relative to control; format: functional
Ovis aries [6] = assay: Bronchoconstriction in sheep 2263 asthma model assessed as pulmonary airflow resistance at 10 pg/ml administered through aerosol for 20 breaths by pneumotachography relative to control; format: functional
Ovis aries [7] = assay: Bronchoconstriction in sheep 2164 asthma model assessed as pulmonary airflow resistance at 10 pg/ml administered through aerosol for 20 breaths by pneumotachography relative to control; format: functional
Gambusia affinis [8] = assay: Toxicity in mosquito fish at 25 to 200 nM up to 24 hrs; format: organism-based; details: in vivo, 0.2 µM
How it was run: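 Fish each received 0.2 mL test solution or EtOH vehicle (0.2 mL), giving final water concentrations of 0, 25, 50, 100 or 200 nM. PbTx-2 positive control at 200 nM. Five fish per concentration. Monitored for 24 hours or until death; time of death as mean ± S.E.M., two-way Student's t-test.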

SMILES	Activity (Ovis aries [1])	Ki [2]	Activity (Gambusia affinis [3])	Activity (Ovis aries [4])	Activity (Ovis aries [5])	Activity (Ovis aries [6])	Activity (Ovis aries [7])	Activity (Gambusia affinis [8])
C=C(COC(=O)c1ccc2ccccc2c1)C[C@@H]1C[C@H](O)[C@]2(C)O[C@@H]3C[C@@H]4O[C@@H]5C[C@]6(C)O[C@]7(C)CC[C@@H]8O[C@@H]9C[C@]%10(C)O[C@@H]%11C(C)=CC(=O)O[C@H]%11C[C@H]%10O[C@H]9C[C@@H](C)[C@H]8O[C@H]7C[C@H]6O[C@@]5(C)C/C=C\[C@H]4O[C@H]3C[C@H]2O1	0%							
C=C(C=O)C[C@@H]1C[C@H](O)[C@]2(C)O[C@@H]3C[C@@H]4O[C@@H]5C[C@]6(C)O[C@]7(C)CC[C@@H]8O[C@@H]9C[C@]%10(C)O[C@@H]%11C(C)=CC(=O)O[C@H]%11C[C@H]%10O[C@H]9C[C@@H](C)[C@H]8O[C@H]7C[C@H]6O[C@@]5(C)C/C=C\[C@H]4O[C@H]3C[C@H]2O1 [BREVETOXIN B]	226%	1.2 nM	Toxic					
CC(=O)NC[C@@H]1O[C@@H]2C[C@]3(C)O[C@@H]4C=C[C@@H]5O[C@@H]6C=C[C@@H]7O[C@H](/C=C/C=C/C=O)C=C[C@H]7O[C@H]6C[C@H]5O[C@@]4(C)C[C@H]3O[C@H]2C[C@H]1O [TAMULAMIDE A]		2500 nM		34%	39%	42%	43%	Non-toxic
CC(=O)NC[C@@H]1O[C@@H]2C[C@]3(C)O[C@@H]4C=C[C@@H]5O[C@@H]6C=C[C@@H]7O[C@H](/C=C/C=C/C=O)C=C[C@H]7O[C@H]6C[C@H]5O[C@H]4C[C@H]3O[C@H]2C[C@H]1O [TAMULAMIDE B]		210 nM		33%	36%	37%	34%	Non-toxic
C=C/C=C\CC[C@H]1O[C@H]2CC[C@@]3(C)O[C@H]4[C@@H](O)C[C@@]5(C)O[C@@H](CC/C=C(C)/C(C)=C/C=O)[C@@H](C)C[C@H]5O[C@@H]4C[C@@H]3O[C@@H]2CC[C@@]1(C)O [BREVENAL]	4%	170 nM						
